For one data set, the system named is MCF7. The data set is described as follows: Cytotoxicity against human MCF7 cells. It counts as functional. The settings on record: for EC50: Homo sapiens, MCF7, read-out: ED50 (the source's name).
Data set [1] in a line: (§1) Toxicity in brine shrimp. The note with it: artemia, in vivo. The format is organism-based. The gist of the method: (§2)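 Lethality read-out in brine shrimp larvae (BST), used routinely to screen extracts, fractions and isolated compounds.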
The subject of the next data set is HT-29. The data set is described as follows: Cytotoxicity against human HT-29 cells. It counts as functional.
In a further data set the test system is A549. Briefly: Cytotoxicity against human A549 cells. It counts as functional. The note with it: for EC50: Homo sapiens, A549, read-out: ED50 (the source's name).
Another data set has as its system Artemia. The description is as §1. It counts as organism-based. The settings on record: in vivo. The procedure, abridged: as §2

≈ marks a conversion by molar mass, not a printed value.

Turning to `CCCC(O)CCCCCC[C@H](O)[C@H]1CC[C@H]([C@H]2CC[C@H]([C@H](O)CCCCCCCCCCC3CC(CC(C)=O)C(=O)O3)O2)O1` (mixture of isomers), the ED50 in the data set with MCF7 stood at 7.63 ×10⁻⁴ ug/ml; in the data set on HT-29 it was 1.09 ×10⁻¹² ug/ml; with A549, 3.29 ×10⁻¹¹ ug/ml. Besides, the LC50 in data set [1] was found to be 0.158 µg/mL.

For the compound `CCC(O)CCCCCCC[C@H](O)[C@H]1CC[C@H]([C@H]2CC[C@H]([C@H](O)CCCCCCCCCCC3CC(CC(C)=O)C(=O)O3)O2)O1` (mixture of isomers), the EC50 in the data set with MCF7 worked out at 0.161 µg/mL; in the data set with A549 it was 0.00125 µg/mL. Further, the LC50 in the data set with Artemia worked out at 4.67 ×10⁻² ug/ml. Further, in the data set with HT-29, the ED50 is listed as <1 ×10⁻¹² ug/ml.

In the case of `CCCCC(O)CCCCC[C@H](O)[C@H]1CC[C@H]([C@H]2CC[C@H]([C@H](O)CCCCCCCCCCC3CC(CC(C)=O)C(=O)O3)O2)O1` (mixture of isomers), the EC50 in the data set with MCF7 was 0.105 µg/mL. Further, the LC50 in the data set on Artemia came to 4.05 ×10⁻² ug/ml. In addition, the ED50 is recorded as <1 ×10⁻¹² ug/ml with HT-29 and 1.66 ×10⁻⁹ ug/ml in the data set on A549.

For `CCCCCCCCCC[C@H](O)[C@H]1CC[C@H]([C@H]2CC[C@H]([C@H](O)CCCCCCCCCCC3CC(CC(C)=O)C(=O)O3)O2)O1` (mixture of isomers), the figures for the EC50 in the data set with MCF7 and with A549 were 12.2 µg/mL and 0.00218 µg/mL, respectively. The LC50 in data set [1] was determined as 0.0054 µg/mL. Further, the ED50 in the data set with HT-29 was found to be 1.19 ×10⁻⁶ ug/ml.

Turning to `COc1cccc2c1C(=O)c1c(O)c3c(c(O)c1C2=O)C[C@@](O)(C(=O)CO)C[C@@H]3O[C@H]1C[C@H](N)[C@H](O)[C@H](C)O1` [DOXORUBICIN], the EC50 with MCF7 came out at 0.00202 µg/mL (≈ 3.72 nM). The ED50 in the data set with HT-29 is 3.32 ×10⁻⁴ ug/ml; with A549, 1.98 ×10⁻⁴ ug/ml.
